The values below come from ChEMBL document CHEMBL1221233, “4''-O-(omega-Quinolylamino-alkylamino)propionyl derivatives of selected macrolides with the activity against the key erythromycin resistant respiratory pathogens” (2010).

Common to all, as to assay type: functional
The test system of one test is Haemophilus influenzae. As to the kind of experiment: Antibacterial activity against Haemophilus influenzae ATCC 49247 by broth microdilution method. A digest of the protocol: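 MIC by broth microdilution following CLSI guidelines, expressed in units of lg/mL. Twofold dilutions prepared in 96-well plates. H. influenzae grown on Mueller-Hinton chocolate agar before testing.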

For test [1], the system named is Streptococcus pyogenes. The test can be described thus: Antibacterial activity against constitutive MLS resistance sStreptococcus pyogenes 166 GR-Micro by broth microdilution method. A digest of the protocol: (§1)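 MIC by CLSI broth microdilution. In the streptococcal medium, 5% horse serum replaced lysed blood. Compounds were tested as two-fold serial dilutions. Strains were first grown on Columbia agar with 5% sheep blood. The MIC was read as the lowest concentration inhibiting growth.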

The subject of test [2] is Staphylococcus aureus. As to the kind of experiment: Antibacterial activity against efflux-mediated macrolide-resistance Staphylococcus aureus PK1 by broth microdilution method. A digest of the protocol: (§2)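 Staphylococci were grown on Mueller-Hinton agar and then tested by CLSI-guideline broth microdilution against two-fold serial dilutions of compound. The result was recorded as the minimum inhibitory concentration.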

The test system of test [3] is Streptococcus pneumoniae. As to the kind of experiment: Antibacterial activity against efflux-mediated macrolide-resistance Streptococcus pneumoniae Ci137 by broth microdilution method. A digest of the protocol: as §1
Test [4] deals with Streptococcus pyogenes. As to the kind of experiment: Antibacterial activity against efflux-mediated macrolide-resistance Streptococcus pyogenes 2 Finland by broth microdilution method. A digest of the protocol: as §1
Test [5] concerns Staphylococcus aureus. The test can be described thus: Antibacterial activity against inducible resistance to macrolide, licosamide and streptogramin Staphylococcus aureus 90256 by broth microdilution method. A digest of the protocol:
as §2

Test [6] deals with Streptococcus pneumoniae. The test can be described thus: Antibacterial activity against inducible resistance to macrolide and constitutive resistance to lincosamide Streptococcus pneumoniae 134 GR M by broth microdilution method. A digest of the protocol: as §1
In test [7] the test system is Streptococcus pneumoniae. As to the kind of experiment: Antibacterial activity against constitutive MLS resistance Streptococcus pneumoniae 58 by broth microdilution method. A digest of the protocol: as §1

≈ marks a conversion by molar mass, not a printed value.

On to `CC[C@H]1OC(=O)[C@H](C)[C@@H](O[C@H]2C[C@@](C)(OC)[C@@H](O)[C@H](C)O2)[C@H](C)[C@@H](O[C@@H]2O[C@H](C)C[C@H](N(C)C)[C@H]2O)[C@](C)(O)C[C@@H](C)CN(C)[C@H](C)[C@@H](O)[C@]1(C)O` [AZITHROMYCIN], for which the MIC in the test with Haemophilus influenzae was 1 µg/mL (≈ 1.34 µM); in the test with Streptococcus pyogenes [1], greater than 64 µg/mL; against Staphylococcus aureus [2], greater than 64 µg/mL; against Streptococcus pneumoniae [3], 8 µg/mL (≈ 10.7 µM); against Streptococcus pyogenes [4] it was 8 µg/mL (≈ 10.7 µM); in the test with Staphylococcus aureus [5], greater than 64 µg/mL. In addition, the MIC against Streptococcus pneumoniae [6] and in the test with Streptococcus pneumoniae [7] was greater than 64 µg/mL in each case.
`CC[C@H]1OC(=O)[C@H](C)[C@@H](O[C@H]2C[C@@](C)(OC)[C@@H](OC(=O)CCNCCCCNc3ccc4c(=O)c(C(=O)O)cn(C)c4c3)[C@H](C)O2)[C@H](C)[C@@H](O[C@@H]2O[C@H](C)C[C@H](N(C)C)[C@H]2O)[C@](C)(O)C[C@@H](C)C(=O)[C@H](C)[C@@H](O)[C@]1(C)O`: the MIC with Haemophilus influenzae was greater than 32 µg/mL; with Streptococcus pyogenes [1] it was 16 µg/mL (≈ 14.9 µM); in the test with Staphylococcus aureus [2] it was 4 µg/mL (≈ 3.71 µM); against Streptococcus pneumoniae [3], 4 µg/mL (≈ 3.71 µM); against Streptococcus pyogenes [4], 0.25 µg/mL (≈ 0.232 µM); with Staphylococcus aureus [5], greater than 32 µg/mL. For the same compound, the MIC was 2 µg/mL (≈ 1.86 µM) against Streptococcus pneumoniae [6] and 4 µg/mL (≈ 3.71 µM) in the test on Streptococcus pneumoniae [7].
For `CC[C@H]1OC(=O)[C@H](C)[C@@H](O[C@H]2C[C@@](C)(OC)[C@@H](OC(=O)CCNCCCCNc3ccc4c(=O)c(C(=O)O)cn(C)c4c3)[C@H](C)O2)[C@H](C)[C@@H](O[C@@H]2O[C@H](C)C[C@H](N(C)C)[C@H]2O)[C@](C)(O)C[C@@H](C)NC(=O)[C@H](C)[C@@H](O)[C@]1(C)O`, the MIC against Haemophilus influenzae was greater than 32 µg/mL; in the test on Streptococcus pyogenes [1] it was 32 µg/mL (≈ 29.3 µM); against Staphylococcus aureus [2], 16 µg/mL (≈ 14.6 µM); with Streptococcus pneumoniae [3], 4 µg/mL (≈ 3.66 µM); in the test on Streptococcus pyogenes [4], 8 µg/mL (≈ 7.32 µM); in the test on Staphylococcus aureus [5], greater than 32 µg/mL. The MIC in the test with Streptococcus pneumoniae [6] stood at 16 µg/mL (≈ 14.6 µM); against Streptococcus pneumoniae [7], 32 µg/mL (≈ 29.3 µM).
Regarding `CC[C@H]1OC(=O)[C@H](C)[C@@H](O[C@H]2C[C@@](C)(OC)[C@@H](OC(=O)CCNCCNc3ccc4c(=O)c(C(=O)O)cn(CC)c4c3)[C@H](C)O2)[C@H](C)[C@@H](O[C@@H]2O[C@H](C)C[C@H](N(C)C)[C@H]2O)[C@](C)(O)C[C@@H](C)C(=O)[C@H](C)[C@@H](O)[C@]1(C)O`, the MIC is 2 µg/mL (≈ 1.88 µM) in the test on Haemophilus influenzae; no more than 0.125 µg/mL against Streptococcus pyogenes [1]; 0.5 µg/mL (≈ 0.47 µM) in the test on Staphylococcus aureus [2]; no more than 0.125 µg/mL against Streptococcus pneumoniae [3]; no more than 0.125 µg/mL in the test with Streptococcus pyogenes [4]; 1 µg/mL (≈ 0.94 µM) with Staphylococcus aureus [5]. Also, the MIC in the test with Streptococcus pneumoniae [6] and against Streptococcus pneumoniae [7] was no more than 0.125 µg/mL throughout.
On to `CC[C@H]1OC(=O)[C@H](C)C(=O)[C@H](C)[C@@H](O[C@@H]2O[C@H](C)C[C@H](N(C)C)[C@H]2O)[C@](C)(OC)C[C@@H](C)C(=O)[C@H](C)[C@H]2N(CCCCn3cnc(-c4cccnc4)c3)C(=O)O[C@]12C` [TELITHROMYCIN], for which the MIC against Haemophilus influenzae is 2 µg/mL (≈ 2.46 µM); in the test with Streptococcus pyogenes [1] it was 16 µg/mL (≈ 19.7 µM); in the test on Staphylococcus aureus [2], no more than 0.125 µg/mL; against Streptococcus pneumoniae [3], 0.25 µg/mL (≈ 0.308 µM); with Streptococcus pyogenes [4], 0.5 µg/mL (≈ 0.616 µM); against Staphylococcus aureus [5] it was no more than 0.125 µg/mL. The MIC against Streptococcus pneumoniae [6] and in the test with Streptococcus pneumoniae [7] was 0.25 µg/mL (≈ 0.308 µM) in each case.
In the case of `CC[C@H]1OC(=O)[C@H](C)[C@@H](O[C@H]2C[C@@](C)(OC)[C@@H](OC(=O)CCNCCNc3cc4c(=O)c(C(=O)OC)cn(C5CC5)c4cc3Cl)[C@H](C)O2)[C@H](C)[C@@H](O[C@@H]2O[C@H](C)C[C@H](N(C)C)[C@H]2O)[C@](C)(O)C[C@@H](C)CN(C)[C@H](C)[C@@H](O)[C@]1(C)O`, the MIC is 8 µg/mL (≈ 7.02 µM) against Haemophilus influenzae; no more than 0.125 µg/mL in the test on Streptococcus pyogenes [1]; 8 µg/mL (≈ 7.02 µM) against Staphylococcus aureus [2]; no more than 0.125 µg/mL with Streptococcus pneumoniae [3]; no more than 0.125 µg/mL in the test on Streptococcus pyogenes [4]; greater than 64 µg/mL in the test on Staphylococcus aureus [5]. Also, the MIC against Streptococcus pneumoniae [6] and against Streptococcus pneumoniae [7] was no more than 0.125 µg/mL in each case.
